# Laboratory results reported in ChEMBL document CHEMBL1122483, “Synthesis and antihypertensive activity of substituted trans-4-amino-3,4-dihydro-2,2-dimethyl-2H-1-benzopyran-3-ols” (1983).
# How the values were obtained:
# [1] = test system: Rattus norvegicus; assay: Maximum fall in systolic blood pressure, intervals from 1 to 6 hours at a dose of 100 mg/kg administered per orally; format: functional, Artery; details: route oral
# Summary of the method: (§1)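 DOCA/NaCl-treated hypertensive rats, kept at least 2 months after surgery (body weight 300–450 g), selected at systolic pressure of 160 mmHg or more. Compound given orally by dosing needle into the esophagus as a solution or suspension in 1% w/v methylcellulose. Systolic pressure measured by tail-cuff in restrained rats at 33.5 °C, before dosing and at intervals from 1 to 6 h; each reading was the mean of at least six recordings.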
# [2] = test system: Rattus norvegicus; assay: Maximum fall in systolic blood pressure, intervals from 1 to 6 hours at a dose of 10 mg/kg administered per orally; format: functional, Artery; details: route oral; summary of the method: as §1
# [3] = test system: Rattus norvegicus; assay: Maximum fall in systolic blood pressure at interval from 1 to 6 hours at a dose of 1 mg/kg when administered perorally in rats; format: functional, Artery; details: route oral; summary of the method: as §1
# [4] = test system: Rattus norvegicus; assay: Maximum fall in systolic blood pressure at interval from 1 to 6 hours at a dose of 3 mg/kg when administered perorally in rats; format: functional, Artery; details: route oral; summary of the method: as §1
# [5] = test system: Rattus norvegicus; assay: Maximum fall in systolic blood pressure at interval from 1 to 6 hours at a dose of 30 mg/kg when administered perorally in rats; format: functional, Artery; details: route oral; summary of the method: as §1
# [6] = test system: Rattus norvegicus; assay: Maximum fall in systolic blood pressure at interval from 1 to 6 hours at a dose of 0.3 mg/kg when administered perorally in rats; format: functional, Artery; details: route oral; summary of the method: as §1
# [7] = test system: Rattus norvegicus; assay: Maximum fall in systolic blood pressure at interval from 1 to 6 hours at a dose of 300 mg/kg when administered perorally in rats; format: functional, Artery; details: route oral; summary of the method: as §1
# [8] = species on record: Rattus norvegicus; assay: Compound was tested at 9.7e-6M for inhibition of spontaneous activity in rat isolated portal vein
SMILES,Max fall in blood pressure [1] [mmHg],Max fall in blood pressure [2] [mmHg],Max fall in blood pressure [5] [mmHg],other results
CC1(C)Oc2ccc(C(N)=O)cc2[C@@H](N2CCCC2)[C@@H]1O.CS(=O)(=O)O,21,–,–,–
CC(=O)Nc1ccc2c(c1)[C@@H](N1CCCCC1)[C@H](O)C(C)(C)O2.CS(=O)(=O)O,14,6,–,–
CC1(C)Oc2ccc([N+](=O)[O-])cc2[C@@H](N2C3CCCC2CCC3)[C@@H]1O.CS(=O)(=O)O,–,20,–,–
CC1(C)Oc2ccc([N+](=O)[O-])cc2[C@@H](N2CCCC2)[C@@H]1O.CS(=O)(=O)O,–,98,–,Max fall in blood pressure [3]: 52 mmHg; Max fall in blood pressure [4]: 79 mmHg
C/C(=N\O)c1ccc2c(c1)[C@@H](N1CCCCC1)[C@H](O)C(C)(C)O2.CS(=O)(=O)O,74,17,80,–
CC1(C)Oc2ccc([N+](=O)[O-])cc2[C@@H](NC2CC2)[C@@H]1O.CS(=O)(=O)O,95,31,–,–
COC(=O)c1ccc2c(c1)[C@@H](N1CCCC1)[C@H](O)C(C)(C)O2.CS(=O)(=O)O,–,58,65,Max fall in blood pressure [4]: 14 mmHg
CC(C)(C)N[C@@H]1c2cc([N+](=O)[O-])ccc2OC(C)(C)[C@H]1O.CS(=O)(=O)O,7,–,–,–
CS(=O)(=O)O.Cc1c([N+](=O)[O-])ccc2c1OC(C)(C)[C@@H](O)[C@@H]2N1CCCCC1,39,–,–,–
CC1(C)Oc2ccc([N+](=O)[O-])cc2[C@@H](N2CCCCC2)[C@@H]1O.CS(=O)(=O)O,–,105,–,Max fall in blood pressure [3]: 28 mmHg; Max fall in blood pressure [4]: 73 mmHg
CC1(C)Oc2ccc(C(=O)O)cc2[C@@H](N2CCCC2)[C@@H]1O,–,2,–,–
CC1(C)Oc2cc([N+](=O)[O-])ccc2[C@@H](N2CCCC2)[C@@H]1O.CS(=O)(=O)O,–,99,–,Max fall in blood pressure [3]: 44 mmHg; Max fall in blood pressure [4]: 90 mmHg
CC1(C)Oc2c(ccc3ccccc23)[C@@H](N2CCCC2)[C@@H]1O,4,–,–,–
CC1(C)Oc2ccc(C(N)=O)cc2[C@@H](N2CCCCC2)[C@@H]1O.CS(=O)(=O)O,30,9,–,–
CN[C@@H]1c2cc([N+](=O)[O-])ccc2OC(C)(C)[C@H]1O.Cl,43,–,21,–
COc1ccc2c(c1)[C@@H](N1CCCC1)[C@H](O)C(C)(C)O2.Cl,17,–,29,–
CC1(C)Oc2ccc(Cl)cc2[C@@H](N2CCCCC2)[C@@H]1O.Cl,69,–,7,–
CC1(C)Oc2cccc(C#N)c2[C@@H](N2CCCCC2)[C@@H]1O.Cl,33,13,–,–
CC1(C)Oc2ccc(C#N)cc2[C@@H](N2CCCCC2)[C@@H]1O.Cl,–,107,–,Max fall in blood pressure [6]: 29 mmHg; Max fall in blood pressure [3]: 35 mmHg; Max fall in blood pressure [4]: 88 mmHg
CC1(C)Oc2ccc([N+](=O)[O-])cc2[C@@H](N2CCCCCC2)[C@@H]1O.Cl,96,17,–,–
CC1(C)Oc2cc([N+](=O)[O-])ccc2[C@@H](N2CCCCC2)[C@@H]1O.Cl,79,48,–,Max fall in blood pressure [4]: 18 mmHg
CCN(CC)[C@@H]1c2cc([N+](=O)[O-])ccc2OC(C)(C)[C@H]1O.Cl,54,–,34,–
Cc1ccc2c(c1)[C@@H](N1CCCCC1)[C@H](O)C(C)(C)O2.Cl,43,34,44,–
CC1(C)Oc2ccc([N+](=O)[O-])cc2[C@@H](NCCCO)[C@@H]1O.Cl,28,–,–,–
CC1(C)Oc2cc(C#N)ccc2[C@@H](N2CCCCC2)[C@@H]1O.Cl,33,–,7,–

SMILES,Max fall in blood pressure [1] [mmHg],Max fall in blood pressure [2] [mmHg],Max fall in blood pressure [5] [mmHg],other results
CC1(C)Oc2ccc(F)cc2[C@@H](N2CCCCC2)[C@@H]1O.Cl,26,16,–,–
CC(=O)c1ccc2c(c1)[C@@H](N1CCCCC1)[C@H](O)C(C)(C)O2.Cl,127,51,65,Max fall in blood pressure [4]: 12 mmHg
CC1CCN([C@@H]2c3cc([N+](=O)[O-])ccc3OC(C)(C)[C@H]2O)CC1.Cl,–,28,–,–
CC1(C)Oc2c(C#N)cccc2[C@@H](N2CCCCC2)[C@@H]1O.Cl,33,5,–,–
CC(C)N[C@@H]1c2cc([N+](=O)[O-])ccc2OC(C)(C)[C@H]1O.Cl,36,–,–,Max fall in blood pressure [7]: 69 mmHg
CC1(C)Oc2ccc([N+](=O)[O-])cc2[C@@H](NCCO)[C@@H]1O.Cl,27,–,–,–
CC1(C)Oc2ccc(C#N)cc2[C@@H](N2CCCC2)[C@@H]1O.Cl,–,–,–,Max fall in blood pressure [6]: 15 mmHg; Max fall in blood pressure [3]: 43 mmHg; Max fall in blood pressure [4]: 117 mmHg; Inhibition [8]: 32%
CC1(C)Oc2ccccc2[C@@H](N2CCCC2)[C@@H]1O.Cl,46,–,10,–
CC1(C)Oc2ccc([N+](=O)[O-])cc2[C@@H](N2CCN(c3ccccc3)CC2)[C@@H]1O.Cl,–,10,–,–
CC1(C)Oc2ccc([N+](=O)[O-])cc2[C@@H](NCC2CC2)[C@@H]1O.Cl,13,–,–,–
CC1CCC(C)N1[C@@H]1c2cc([N+](=O)[O-])ccc2OC(C)(C)[C@H]1O.Cl (stereo not given in full),–,–,26,–
CC(O)c1ccc2c(c1)[C@@H](N1CCCCC1)[C@H](O)C(C)(C)O2.Cl (stereo not given in full),–,20,115,–
CC1(C)Oc2ccc3ccccc3c2[C@@H](N2CCCCC2)[C@@H]1O.Cl,4,–,–,–
CN(C)[C@@H]1c2cc([N+](=O)[O-])ccc2OC(C)(C)[C@H]1O.Cl,29,–,–,–
CC1(C)Oc2ccc([N+](=O)[O-])cc2[C@@H](N)[C@@H]1O.Cl,45,–,23,–
Cc1ccc2c(c1)[C@@H](N1CCCC1)[C@H](O)C(C)(C)O2.Cl,9,–,–,–
CC(=O)c1ccc2c(c1)[C@@H](N1CCCC1)[C@H](O)C(C)(C)O2.Cl,78,53,66,Max fall in blood pressure [4]: 39 mmHg
CC1(C)Oc2cccc([N+](=O)[O-])c2[C@@H](N2CCCCC2)[C@@H]1O.Cl,12,–,–,–
CC1(C)Oc2ccc([N+](=O)[O-])cc2[C@@H](N2CCOCC2)[C@@H]1O.Cl,70,23,55,–
CC1(C)Oc2ccc(N)cc2[C@@H](N2CCCC2)[C@@H]1O.Cl.Cl,6,–,–,–
CC1(C)Oc2ccc([N+](=O)[O-])cc2[C@@H](NCCN2CCCC2)[C@@H]1O.Cl.Cl,23,–,–,–
CC1(C)Oc2ccc([N+](=O)[O-])cc2[C@@H](N2CCCCCCC2)[C@@H]1O.Cl,–,53,82,Max fall in blood pressure [4]: 34 mmHg
NNc1nncc2ccccc12 [HYDRALAZINE],–,113,–,Max fall in blood pressure [3]: 32 mmHg; Max fall in blood pressure [4]: 65 mmHg; Inhibition [8]: 40%
COC(=O)C1=C(C)NC(C)=C(C(=O)OC)C1c1ccccc1[N+](=O)[O-] [NIFEDIPINE],–,–,–,Max fall in blood pressure [6]: 20 mmHg; Max fall in blood pressure [3]: 33 mmHg; Max fall in blood pressure [4]: 51 mmHg
